Measured values from the array DNA melting data of Ke et al. (doi:10.1101/2024.01.08.574731).

Tests used:
[1] = folding enthalpy; higher = less favourable; fluorescence melt of hairpins on a sequencing array, two-state fit; conditions: sodium 0.088 M
Method in brief: (§1)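 Cy3 signals were normalised both to pre-quench Cy3 and to control constructs. They came from library hairpins carrying annealed Cy3 and quencher oligos on a sequenced MiSeq flow cell, imaged in 50 mM Na-HEPES pH 8.0, 25 mM NaCl, in 2.5 °C steps up to 60 °C. Bootstrapped two-state fits gave melting temperature and folding enthalpy, and four replicates were combined by inverse variance. Fitted temperatures were then raised by 9.35 °C to match UV melts.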

[2] = melting temperature; fluorescence melt of hairpins on a sequencing array, two-state fit, raised by 9.35 °C to match UV melts; conditions: sodium 0.088 M
Method in brief: as §1

Sequence | folding enthalpy [1] [kcal/mol] | Tm [2] [°C]
GTTCCCCCGAAAGGGAAC (((..(((....)))))) | -34.7 | 51.6
GCACAGCGAAAGCGATGC (((..((....))..))) | -15.8 | 51.6
GCTCTTACGAAAGTAAGC (((..(((....)))))) | -9.83 | 34.7
GCGAGACCTCGC ((((....)))) | -13.8 | 56.5
GCAGAAGGAAACTTCCGC ((.((((....)))).)) | -20.6 | 37.5
GATCGTTCGGACGATC ((((((....)))))) | -37.8 | 56.9
GCGAAGGGAAACCTCCGC (((.(((....))).))) | -26.1 | 46.6
GGTTGGTCGAAAGACACC (((..(((....)))))) | -17.3 | 37
AGAGTGAAAACTCT (((((....))))) | -16.6 | 40.8
GCGCCGCGAAAGCGTAGC ((..(((....)))..)) | -13.5 | 59.1
GCGGGGCGAAAGCATCGC (((..((....))..))) | -33.1 | 65.2
GGCCTAGCGAAAGCTGCC (((..(((....)))))) | -20.4 | 47.1
GACCCACGAAAGTGAGTC (((.(((....))).))) | -31.2 | 51.2
GCGTCTTAACGC ((((....)))) | -26.4 | 57.5
GCGTGATACGC ((((...)))) | -22.2 | 55.4
GGAGCCGGAAACGGCCCC ((.((((....)))).)) | -15.5 | 58.5
GACCCGCGAAAGCGCGTC (((.(((....))).))) | -21.9 | 47.8
GCGCGCGAAAGCGTTCGC ((((((....)))..))) | -14.6 | 53.3
GAGTTTGGAAACAGACTC ((((.((....)).)))) | -28.3 | 41.1
GCGTCCATACGC ((((....)))) | -23.3 | 52.7
GACGTCACGAAAGTGGTC (((..(((....)))))) | -15 | 35.6
GATCATAAAGATGATC ((((((....)))))) | -24.4 | 40
GCGTAGCGAAAGCAAAGC ((.(.((....)).).)) | -14.2 | 54.5
GGTGGCGAAAGCCTTACC ((((((....)))..))) | -14 | 40.2

Sequence | folding enthalpy [1] [kcal/mol] | Tm [2] [°C]
GTGTCATCGAAAGATCAC (((..(((....)))))) | -17.1 | 32.4
GATCGGGAGCCCGATC ((((((....)))))) | -36.5 | 55.5
GTATCCCGAAAGGGGTAC (((.(((....))).))) | -38.2 | 55.6
GCAACAGGAAACCGTTGC (((((.(....).))))) | -43.8 | 50.4
TAGACGAAAGTCTA (((((....))))) | -15.3 | 50.9
GATCATTATCATGATC ((((((....)))))) | -38.9 | 45.8
GTTAGGGGAAACCTTAAC ((((.((....)).)))) | -22.3 | 33.4
GCTGTGCGAAAGCAGAGC (((.(((....))).))) | -56 | 57.8
GTCTGCGGAAACGCGGAC (((.(((....))).))) | -39.2 | 63.7
GATCGACTGTTCGATC ((((((....)))))) | -40.5 | 50.6
CGGACCGGAAACGGCCG (((.(((....)))))) | -28.9 | 56
GGAACCGAAAGGTGTCC ((((((....))).))) | -17.7 | 47.5
GTTCACGAAAGTGTCAAC ((((((....)))..))) | -10.7 | 28.6
GCTAGAGCGAAAGCTAGC (((..(((....)))))) | -21.7 | 47.4
GTATGCGGAAACGCATAC (((((((....))))))) | -33.5 | 68.2
GCTGCGCGAAAGCTCTGC ((.(.((....)).).)) | -18.2 | 42.3
GCTAAACGAAAGTTAGC (((.(((....)))))) | -26.6 | 48.3
GGGATCGAAAGATATCCC ((((((....)))..))) | -25 | 39.8
GAGCCGGGAAACCGACTC (((.(((....))).))) | -42.8 | 49.5
GCATATCCGAAAGGATGC (((..(((....)))))) | -15.2 | 43.5
GGCCCACCGAAAGGTGCC (((..(((....)))))) | -9.96 | 34.2
GTGGATGGAAACGTCCAC (((((.(....).))))) | -47.6 | 53
GCGCTTGCGAAAGCACGC (((..(((....)))))) | -15.9 | 55.2
GGTCCCGAAAGGGAAACC ((((((....)))..))) | -15.3 | 43.2

Sequence | folding enthalpy [1] [kcal/mol] | Tm [2] [°C]
GCCAAGCGAAAGCGTTGC ((.(.((....)).).)) | -11.6 | 40.1
GGTGTGACGAAAGTCACC (((..(((....)))))) | -7.87 | 43.6
GGCTACGGAAACGTAACC ((.((((....)))).)) | -26.2 | 42.1
GCCACCGAAAGGTTAGGC ((((((....)))..))) | -25.5 | 51.1
GATCCCGTCCGGGATC ((((((....)))))) | -42 | 67.9
GTTGCGCCGAAAGGCAAC (((..(((....)))))) | -13.2 | 42.4
GGCCTGTCGAAAGACGCC (((..(((....)))))) | -18.8 | 45.2
GGTAGGGGAAACCCTATC (.(((((....))))).) | -24.4 | 44.3
AGACAGAAATGTCT (((((....))))) | -15.8 | 41.7
GCAGGGCGAAAGCCGCGC ((..(((....)))..)) | -22.2 | 64.7
GATTGACCGAAAGGTATC (((..(((....)))))) | -11.6 | 28.5
GCCGCGCGAAAGCTTGGC (((..((....))..))) | -22.7 | 55.1
GTAAGACGAAAGTCTAC (((.(((....)))))) | -14.6 | 41.7
TTTGGGAAACCAAA (((((....))))) | -13.6 | 38.2
GATCATGACAATGATC ((((((....)))))) | -40.6 | 56.6
GCGGCGCGAAAGCCACGC (((..((....))..))) | -20.8 | 61.7
GCGAACGAAAGTTTCGC ((((((....))).))) | -36.7 | 60
GAGTATGGAAACGTACTC (((((.(....).))))) | -33.1 | 43.5
GGCCGCGGAAACGCGACC ((.((((....)))).)) | -19.7 | 63.3
GTCCCCTCGAAAGAGGAC (((..(((....)))))) | -8.53 | 33.6
GCGTTCGAAAGAAAGCGC ((((((....)))..))) | -29.4 | 53.2
GCAACCGGAAACGGTCAC (..((((....))))..) | -8.88 | 24.9
GCATAGCGAAAGCTTCGC ((..(((....)))..)) | -10.1 | 34.6
GATCGTTTGACGATC ((((((...)))))) | -24.6 | 55.5

Sequence | folding enthalpy [1] [kcal/mol] | Tm [2] [°C]
GTTTAAGCGAAAGCTAAC (((..(((....)))))) | -11.8 | 32
GTGCAAGGAAACTTACAC (((.(((....))).))) | -21.5 | 34.8
GCGTTCCAACGC ((((....)))) | -27.7 | 55.6
GACGACCCGAAAGGGGTC (((..(((....)))))) | -10.1 | 42.3
GGCACCGAAAGGTGTGCC ((((((....)))..))) | -16.3 | 55.4
GCTCTCCGAAAGGATAGC (((.(((....))).))) | -34.7 | 49.1
GATCTACTTGTAGATC ((((((....)))))) | -41.1 | 56.2
GTTCGCGGAAACGCGAGC (.(((((....))))).) | -15.7 | 59.2
GCTGTTGAAAAACAGC ((((((....)))))) | -38.6 | 59.2
GATCCACTACTGGATC ((((((....)))))) | -35.5 | 49.7
GGCGTGGGAAACCATGCC (((.(((....))).))) | -44.5 | 61.4
GAAGGACGAAAGTCTTC (((.(((....)))))) | -14.7 | 39.8
GGGTAACGAAAGTTTCCC (((.(((....))).))) | -43 | 50.3
GTTGAGGGAAACTTCAAC (((((.(....).))))) | -33.6 | 40.5
GATCAGTCAGCTGATC ((((((....)))))) | -40.9 | 51.3
GTAGCGGAAACGCTAC ((((((....)))))) | -30.2 | 65.3
GCGGACGGAAACATCCGC (((((.(....).))))) | -39.2 | 52.9
GGTAGAACGAAAGTTACC (((..(((....)))))) | -17 | 35
GCGTCCCACGC ((((...)))) | -25.9 | 56.3
GATATGCGAAAGCAATC (((.(((....)))))) | -10.7 | 30
GCATAATCGAAAGATTGC (((..(((....)))))) | -18.1 | 37.2
